eIF4E-4G inh: inhibitors of eIF4E and eIF4G interaction in translation initiation | TR-FRET eIF4E-eIF4GI(517-606) binding, 2 h | inhibition, % at 21.7 µM | P63073+Q04637 | 220,000 compounds, 0.37% hits;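 active = inhibition above about 30%, limit read from the data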
Runt-SMMHC FRET: Runt domain-CBFb-SMMHC interaction inhibition | Q01196+Q13951 | AID 1434 | Cerulean-Runt/Venus-CBFb-SMMHC FRET ratio 530/480, 1 h | inhibition, % at 20 µM | 220,000 compounds, 0.74% hits;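 active = mean inhibition across duplicate retests at 20 µM reaching about 50%, limit read from the data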;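 note: inhibitors lower the FRET ratio by blocking Runt binding to CBFb-SMMHC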
PERK inhibitor: inhibitors of human PERK kinase; Q9NZJ5; CHO PERK-DD fusion, SEAP luminescence translation reporter; inhibition, % at 5.6 µM; 220,000 compounds, 0.17% hits;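 active = inhibition above the mean inhibition of all tested compounds plus 3 SD, set separately per screening campaign, cut at about 2.9% in these data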;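 note: PERK kinase domain activated by AP20187 dimerizer at 100 nM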
RanGTP-Imp inh: disruptors of Ran-importin-beta complex formation – biochemical, FRET, CFP-Ran, YFP-importin-beta, homogeneous, primary screen | AID 2216 | 300,000 compounds, 1.1% hits | inhibition, % (test concentration not listed) | cell-free CFP-Ran/YFP-importin-beta FRET ratio;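 active = more than half of the replicate wells show a fall in the fluorescence ratio signal beyond about 16%, limit read from the data, passing the limit was not always enough; inconclusive = exactly half of the replicate wells pass the set limit; inactive = fewer than half of replicates pass the limit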
Runt-CBFb FRET: inhibitors of human RUNX1 Runt domain binding to CBFb; Q01196+Q13951; Cerulean-Runt/Venus-CBFb FRET ratio 530/480, 1 h; inhibition, % at 20 µM; 220,000 compounds, 0.46% hits; AID 1496;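 active = inhibition over about 50% at 20 µM in the single-dose screen, limit read from the data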
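Doses: 20 µM compound in 1% DMSO | Material: Cerulean-labeled Runt domain protein | Amount: Each fluorescent fusion protein 100 nM | Schedule: Two 1 h room-temperature incubations shielded from light | Measured by: FRET fluorescence | Evaluation: Loss of energy transfer signal | Controls: Unlabeled CBFb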
Hck Nef HTS: human Hck-Nef kinase inhibition; 220,000 compounds, 0.68% hits; inhibition, % at 20 µM; P08631; Recombinant Hck-YEEI plus Nef, Z-Lyte FRET kinase assay;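 active = Hck-Nef kinase inhibition above about 50%, limit read from the data; inactive = inhibition below that limit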
Hits are given with their value; – = inactive; ? = inconclusive; · = no result shown; + = active, no number; [ ] = another dose, or the depositor's remark. Rows were chosen to be rich in hits. Some 2.2% of all compounds tested hit in one or more screens of this group.

SMILES	eIF4E-4G inh	Runt-SMMHC FRET	PERK inhibitor	RanGTP-Imp inh	Runt-CBFb FRET	Hck Nef HTS
N=C(N)Cc1ccccc1Sc1ccccc1	–	–	–	–	–	–
Cc1ccc(-n2c(C)cc3c2CCCC3=O)cc1	–	–	–	–	–	–
N=c1oc2ccc(Br)cc2cc1C(=O)NCc1ccccc1	·	·	·	–	·	·
Clc1ccccc1Nc1nnc(-c2ccncc2)s1	–	–	–	–	–	–
CCCCn1nc(NC(=O)CC)c2cc3cc(OC)ccc3nc21	·	·	·	65	·	·
Cc1ccccc1NC(=S)C1=C(O)c2sccc2N(C)S1(=O)=O	–	50.4	–	89.2	–	–
CC(=O)OC(C)[C@H]1CC[C@H]2[C@@H]3CC[C@H]4C[C@@H](OC(C)=O)CC[C@]4(C)C3=CC[C@]12C (stereo partly drawn)	·	·	·	–	·	·
CCN1CCc2c(sc(N)c2C(N)=O)C1	–	–	–	101	90	–
COc1ccc(-n2c(C)cc(/C=C3\SC(=O)NC3=O)c2C)cc1	·	·	·	–	·	·
CCOc1ccc(C2C(C(=O)C3CC3)N3C=C(C#N)C=CC3C2(C#N)C#N)cc1 (stereo not drawn)	–	–	–	30	–	–
Cc1c(O)ccc2c(CC(=O)N[C@@H](Cc3ccccc3)C(=O)O)cc(=O)oc12	·	·	·	68.0	·	·
COc1ccc(Cn2c(N)c(C#N)c3nc4ccccc4nc32)cc1	–	93.9	–	33.3	79.7	–
COc1ccc(/C=C/c2nnc(NC(=O)CSc3ccc(C)cc3)s2)cc1	–	123.5	–	–	–	–
Cc1ccc(C(=O)Nc2cccc(-c3nc4ncccc4o3)c2)cc1	–	–	–	–	–	–
CCCc1cc(=O)oc2c(CN(CC)CC)c(O)c(Cl)cc12	–	129	–	24	91	+
CC1CCCC(C)N1C(=O)c1ccccc1Nc1ccc(SC(F)F)cc1 (stereo not drawn)	–	–	–	–	–	–
CCOC(=O)/C(=C/C=C1\Sc2ccccc2N1CC)C(C)=O	–	–	–	–	–	–
COc1ccc(N(C)S(=O)(=O)c2cccc(C(=O)NC3CCCCCC3)c2)cc1	–	–	–	–	–	–
CCCCc1cc(=O)oc2c(CN(C)C)c(O)ccc12	–	107	–	–	–	83
Cc1cc(C)n2c(=S)[nH]nc2n1	–	59	–	–	–	–
CC(=O)c1nn(-c2cccc(Br)c2)cc1C(=O)c1ccc(Br)cc1	–	–	–	29	–	–
Cc1ccccc1-n1ncc(C(C)NS(=O)(=O)c2ccccc2Cl)c1C (stereo not drawn)	·	·	·	–	·	·
Cc1cc(C)cc(CC(CC(=O)Nc2ccc(Cl)cc2)C(=O)O)c1 (stereo not drawn)	·	·	·	–	·	·
CCn1c(O)c(/C=C2\C=Nc3ccccc32)sc1=Nc1ccc(C)cc1	–	–	–	–	–	–
CC(C)(C)c1ccc(C(=O)NNc2cc(N3CCOCC3)nc(N3CCOCC3)n2)cc1	–	–	–	85	–	–
SMILES	eIF4E-4G inh	Runt-SMMHC FRET	PERK inhibitor	RanGTP-Imp inh	Runt-CBFb FRET	Hck Nef HTS
N#Cc1c(N)n(CCOC(=O)c2cccc([N+](=O)[O-])c2)c2nc3ccccc3nc12	–	–	–	–	–	–
Cc1ccc(Cl)cc1-n1c(=O)cc(N2CCN(C(=O)c3ccco3)CC2)[nH]c1=O	–	–	–	32.4	–	–
O=C(CN(Cc1ccc(Cl)cc1)C(=O)c1csnn1)NCc1ccccc1	·	·	·	–	·	·
COc1cc(CC(=O)Nc2ccc3c(c2)CCC3)cc(OC)c1OC	59.6[fluorescence artefact?]	–	–	–	–	–
c1ccc(-c2nc(-c3ccncc3)n[nH]2)nc1	54	–	–	–	–	–
CCOc1ccc(C2CC(c3cccc(Cl)c3)n3nc(N)nc3N2)cc1 (stereo not drawn)	–	–	–	26	–	–
CCOC(=O)c1c(NC(=O)CSc2nnc(-c3c[nH]c4ccccc34)n2C)sc2c1CCCC2	–	–	–	26	–	–
OCCN1CN=C(Nc2nc3ccccc3s2)NC1	–	–	–	–	–	–
Cc1cc2c3c(ccc(C)c3n1)N=CN2c1ccccc1	–	60	–	92	65	–
COc1ccccc1C(=O)Nc1ccccc1C(=O)N1C(C)CCCC1C (stereo not drawn)	–	–	–	–	–	–
CCOC(=O)c1c[nH]n(-c2ccccc2)c1=O	–	–	–	–	–	–
CC(C)c1[nH]nc2c1C(c1cccnc1)C(C#N)=C(N)O2 (stereo not drawn)	–	–	–	–	–	–
O=C(NCC1CCCO1)C(=O)NCC(c1ccco1)N1CCN(c2ccc(F)cc2)CC1 (stereo not drawn)	–	–	–	–	–	–
COc1ccc(CCc2nnc(CCC(=O)NCc3ccc4ncccc4c3)o2)cc1	–	–	–	?	–	–
O=C(CCc1ccccc1)NNc1cc(N2CCCCC2)nc(N2CCCCC2)n1	–	–	–	71	–	–
Cc1[nH]c(C)c(S(=O)(=O)N2CCc3ccccc32)c1C(=O)N1CCCCC1	·	·	·	–	·	·
COc1cc(OC)cc(C(=O)NCC(=O)OCC(=O)c2cc(C)n(Cc3ccco3)c2C)c1	–	–	–	?	–	–
CCC(C)n1c(=N)c(C#N)cc2c(=O)n3cccc(C)c3nc21 (stereo not drawn)	–	91	–	–	104	–
CCn1c(CSc2nccn2C)nc2cc(C(=O)O)ccc21	–	53	–	–	–	–
Cc1ccc(C2C3=C(CCCC3=O)Nc3[nH]c(=S)[nH]c(=O)c32)cc1 (stereo not drawn)	–	60.1	–	–	–	–
CN1CCc2c(sc(N)c2C(N)=O)C1	–	143	–	86	101	–
CCN(CC)c1ccc(C(=O)OCc2cc(=O)oc3cc(O)ccc23)cc1	–	119	–	–	50	–
N#Cc1ccc(N2C(=O)[C@@H]3C(C(=O)c4cnccn4)=NN[C@@H]3C2=O)cc1	–	–	–	–	–	–
COc1ccc2c(c1)c1ccc3c(c1n2C)C(=O)C=CC3=O	–	–	–	·	64	–
CC(=O)Nc1ccc(NC(=O)Nc2cc(C)cc(C)c2)cc1	–	–	3.6	–	–	–
SMILES	eIF4E-4G inh	Runt-SMMHC FRET	PERK inhibitor	RanGTP-Imp inh	Runt-CBFb FRET	Hck Nef HTS
CCOC(=O)c1sc2nc3c(SCCC(=O)O)cc(C(=O)c4cc(OC)ccc4O)cn3c(=O)c2c1C	57	–	–	–	–	–
CC12CCC(=O)N1c1c(sc3nc(N4CCOCC4)c4c(c13)CCCC4)C(=O)N2 (stereo not drawn)	·	95.9	–	–	–	60.8
O=C(O)c1cc(-c2ccc(/C=N/Nc3ccc(Cl)cc3)o2)ccc1Cl	–	82	–	–	–	–
O=C1C(Cc2ccc(O)cc2)NC(=S)N1c1ccccc1 (stereo not drawn)	–	–	3.0	–	–	–
Cc1ccc(/C=C2/NC(=O)[C@H](C)NC2=O)cc1	·	·	·	–	·	·
COc1cc2c(cc1OC)-c1cc(NCc3ccccn3)nc(=O)n1CC2	88.5	–	–	–	–	–
O=C(COC(=O)c1ccc(CSc2ccc(Cl)cc2)cc1)Nc1ccccc1	–	–	–	–	–	–
CC(C)(O)CC[C@@H](O)[C@](C)(O)[C@H]1CC[C@@]2(O)C3=CC(=O)[C@@H]4C[C@@H](O)[C@@H](O)C[C@]4(C)C3CC[C@]12C (stereo partly drawn)	–	–	–	–	–	–
Cc1ccc(-n2sc3ccccc3c2=O)cc1	45	52	–	–	–	–
CCN(CC)CCCC(C)Nc1c2ccc(Cl)cc2nc2ccc(OC)cc12 (stereo not drawn)	–	85.4	–	·	–	·
COc1ccc(CCn2c(=N)c(C(=O)NCCN3CCOCC3)cc3c(=O)n4ccccc4nc32)cc1OC	·	·	·	–	·	·
CC(=O)COc1ccc2c(c1C)O/C(=C\c1ccco1)C2=O	·	·	·	18	·	·
CC(C)CNC(=O)C1c2ccccc2Oc2ccccc21	–	–	–	–	–	–
